Measured values as given in ChEMBL document CHEMBL1122299, “Potential cerebral perfusion agents: synthesis and evaluation of a radioiodinated vinylalkylbarbituric acid analogue” (J Med Chem, 1983).

Assays:
Rattus norvegicus [1] = test: Distribution of radioactivity in liver tissue of rats at 2 hr after an intravenous injection; Value expressed as mean % injected dose, Range- 0.42-0.62; assay type: ADME, organism-based; details: in vivo
In short: (§1)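 Female Fischer 344 rats (10–12 wk, 170–200 g; food and water ad libitum) under ether received 7.95 μCi 125I-labeled agent (sp act ~155 mCi/mmol) in pH 7.4 phosphate buffer, filtered, via lateral tail vein. Four rats per time point (2 min–1 day). Killed by cervical fracture under ether; organs excised, saline-rinsed, blotted, weighed, gamma-counted; mean % injected dose/g with range.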

Rattus norvegicus [2] = test: Distribution of radioactivity in thyroid tissue of rats at 2 mins after an intravenous injection; Value expressed as mean % injected dose, Range- 6.65-8.0.8; assay type: ADME, organism-based, Thyroid gland; details: in vivo; in short: as §1
Rattus norvegicus [3] = test: Distribution of radioactivity in liver tissue of rats at 30 mins after an intravenous injection; Value expressed as mean % injected dose, Range- 0.97-1.41; assay type: ADME, organism-based; details: in vivo, 0.5 h; in short: as §1
Rattus norvegicus [4] = test: Distribution of radioactivity in liver tissue of rats at 1 day after an intravenous injection; Value expressed as mean % injected dose, Range- 0.02-0.02; assay type: ADME, organism-based; details: in vivo, 24 h; in short: as §1
Rattus norvegicus [5] = test: Distribution of radioactivity in heart tissue of rats at 2 hr after an intravenous injection; Value expressed as mean % injected dose, Range- 0.24-0.38; assay type: ADME, organism-based; details: in vivo; in short: as §1
Rattus norvegicus [6] = test: Distribution of radioactivity in heart tissue of rats at 30 mins after an intravenous injection; Value expressed as mean % injected dose, Range- 0.55-0.82; assay type: ADME, organism-based; details: in vivo, 0.5 h; in short: as §1
Rattus norvegicus [7] = test: Distribution of radioactivity in liver tissue of rats at 1 hr after an intravenous injection; Value expressed as mean % injected dose, Range- 0.71-0.93; assay type: ADME, organism-based; details: in vivo; in short: as §1
Rattus norvegicus [8] = test: Ratio between the distribution of radioactivity of brain to that of blood tissue of rats at 2 min after an intravenous administration; assay type: ADME, organism-based
In short: (§2)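 Same rats (four per time point, 2 min–1 day) after a 7.95 μCi tail-vein dose of 125I-labeled agent in pH 7.4 phosphate buffer. Brain and blood were excised, weighed and gamma-counted as % injected dose/g. The ratio compares brain to blood radioactivity and is reported as a mean.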

Rattus norvegicus [9] = test: Distribution of radioactivity in blood of rats at 5 mins after an intravenous injection; Value expressed as mean % injected dose, Range-0.81-1; assay type: ADME, organism-based; details: in vivo; in short: as §1
Rattus norvegicus [10] = test: Distribution of radioactivity in lung tissue of rats at 4 hr after an intravenous injection; Value expressed as mean % injected dose, Range- 0.28-0.31; assay type: ADME, organism-based; details: in vivo; in short: as §1
Rattus norvegicus [11] = test: Distribution of radioactivity in brain tissue of rats at 2 mins after an intravenous injection; Value expressed as mean % injected dose, Range- 0.77-0.97; assay type: ADME, organism-based; details: in vivo; in short: as §1
Rattus norvegicus [12] = test: Distribution of radioactivity in brain tissue of rats at 1 hr after an intravenous injection; Value expressed as mean % injected dose, Range- 0.18-0.22; assay type: ADME, organism-based; details: in vivo; in short: as §1
Rattus norvegicus [13] = test: Distribution of radioactivity in lung tissue of rats at 5 mins after an intravenous injection; Value expressed as mean % injected dose, Range- 0.98-1.22; assay type: ADME, organism-based; details: in vivo; in short: as §1
Rattus norvegicus [14] = test: Distribution of radioactivity in blood of rats at 1 hr after an intravenous injection; Value expressed as mean % injected dose, Range-0.9-1.03; assay type: ADME, organism-based; details: in vivo; in short: as §1
Rattus norvegicus [15] = test: Distribution of radioactivity in blood of rats at 4 hr after an intravenous injection; Value expressed as mean % injected dose, Range- 0.45-0.48; assay type: ADME, organism-based; details: in vivo; in short: as §1
Rattus norvegicus [16] = test: Distribution of radioactivity in thyroid tissue of rats at 4 hr after an intravenous injection; Value expressed as mean % injected dose, Range- 156-207; assay type: ADME, organism-based, Thyroid gland; details: in vivo; in short: as §1
Rattus norvegicus [17] = test: Distribution of radioactivity in heart tissue of rats at 4 hr after an intravenous injection; Value expressed as mean % injected dose, Range- 0.16-0.2; assay type: ADME, organism-based; details: in vivo; in short: as §1
Rattus norvegicus [18] = test: Ratio between the distribution of radioactivity of brain to that of blood tissue of rats at 4 hr after an intravenous administration; assay type: ADME, organism-based; in short: as §2
Rattus norvegicus [19] = test: Distribution of radioactivity in blood of rats at 30 mins after an intravenous injection; Value expressed as mean % injected dose, Range = 0.68-1.03; assay type: ADME, organism-based; details: in vivo, 0.5 h; in short: as §1
Rattus norvegicus [20] = test: Distribution of radioactivity in brain tissue of rats at 2 hr after an intravenous injection; Value expressed as mean % injected dose, Range- 0.08-0.13; assay type: ADME, organism-based; details: in vivo; in short: as §1
Rattus norvegicus [21] = test: Distribution of radioactivity in heart tissue of rats at 1 hr after an intravenous injection; Value expressed as mean % injected dose, Range- 0.5-0.63; assay type: ADME, organism-based; details: in vivo; in short: as §1
Rattus norvegicus [22] = test: Distribution of radioactivity in heart tissue of rats at 1 day after an intravenous injection; Value expressed as mean % injected dose, Range- 0.02-0.02; assay type: ADME, organism-based; details: in vivo, 24 h; in short: as §1
Rattus norvegicus [23] = test: Distribution of radioactivity in thyroid tissue of rats at 1 day after an intravenous injection; Value expressed as mean % injected dose, Range- 406-499; assay type: ADME, organism-based, Thyroid gland; details: in vivo, 24 h; in short: as §1
Rattus norvegicus [24] = test: Distribution of radioactivity in brain tissue of rats at 1 day after an intravenous injection; Value expressed as mean % injected dose, Range- 0.007-0.008; assay type: ADME, organism-based; details: in vivo, 24 h; in short: as §1
Rattus norvegicus [25] = test: Distribution of radioactivity in brain tissue of rats at 4 hr after an intravenous injection; Value expressed as mean % injected dose, Range- 0.03-0.04; assay type: ADME, organism-based; details: in vivo; in short: as §1
Rattus norvegicus [26] = test: Distribution of radioactivity in thyroid tissue of rats at 30 mins after an intravenous injection; Value expressed as mean % injected dose, Range- 18.74-30.84; assay type: ADME, organism-based, Thyroid gland; details: in vivo, 0.5 h; in short: as §1
Rattus norvegicus [27] = test: Distribution of radioactivity in heart tissue of rats at 5 mins after an intravenous injection; Value expressed as mean % injected dose, Range- 1.13-1.29; assay type: ADME, organism-based; details: in vivo; in short: as §1
Rattus norvegicus [28] = test: Distribution of radioactivity in liver tissue of rats at 4 hr after an intravenous injection; Value expressed as mean % injected dose, Range- 0.19-0.23; assay type: ADME, organism-based; details: in vivo; in short: as §1
Rattus norvegicus [29] = test: Distribution of radioactivity in liver tissue of rats at 2 mins after an intravenous injection; Value expressed as mean % injected dose, Range- 2.91-3.53; assay type: ADME, organism-based; details: in vivo; in short: as §1
Rattus norvegicus [30] = test: Distribution of radioactivity in blood of rats at 2 mins after an intravenous injection; Value expressed as mean % injected dose, Range = 0.88-1.15; assay type: ADME, organism-based; details: in vivo; in short: as §1
Rattus norvegicus [31] = test: Distribution of radioactivity in lung tissue of rats at 2 mins after an intravenous injection; Value expressed as mean % injected dose, Range- 1.17-1.42; assay type: ADME, organism-based; details: in vivo; in short: as §1
Rattus norvegicus [32] = test: Distribution of radioactivity in blood of rats at 1 day after an intravenous injection; Value expressed as mean % injected dose, Range- 0.03-0.03; assay type: ADME, organism-based; details: in vivo, 24 h; in short: as §1
Rattus norvegicus [33] = test: Ratio between the distribution of radioactivity of brain to that of blood tissue of rats at 1 day after an intravenous administration; assay type: ADME, organism-based; details: 24 h; in short: as §2
Rattus norvegicus [34] = test: Distribution of radioactivity in brain tissue of rats at 5 mins after an intravenous injection; Value expressed as mean % injected dose, Range- 0.74-0.94; assay type: ADME, organism-based; details: in vivo; in short: as §1
Rattus norvegicus [35] = test: Distribution of radioactivity in heart tissue of rats at 2 mins after an intravenous injection; Value expressed as mean % injected dose, Range- 1.35-1.55; assay type: ADME, organism-based; details: in vivo; in short: as §1
Rattus norvegicus [36] = test: Ratio between the distribution of radioactivity of brain to that of blood tissue of rats at 1 hr after an intravenous administration; assay type: ADME, organism-based; in short: as §2
Rattus norvegicus [37] = test: Ratio between the distribution of radioactivity of brain to that of blood tissue of rats at 5 min after an intravenous administration; assay type: ADME, organism-based; in short: as §2
Rattus norvegicus [38] = test: Distribution of radioactivity in blood of rats at 2 hr after an intravenous injection; Value expressed as mean % injected dose, Range = 0.71-0.87; assay type: ADME, organism-based; details: in vivo; in short: as §1
Rattus norvegicus [39] = test: Distribution of radioactivity in lung tissue of rats at 1 hr after an intravenous injection; Value expressed as mean % injected dose, Range- 0.66-0.77; assay type: ADME, organism-based; details: in vivo; in short: as §1
Rattus norvegicus [40] = test: Distribution of radioactivity in lung tissue of rats at 1 day after an intravenous injection; Value expressed as mean % injected dose, Range- 0.02-0.03; assay type: ADME, organism-based; details: in vivo, 24 h; in short: as §1
Rattus norvegicus [41] = test: Distribution of radioactivity in lung tissue of rats at 30 mins after an intravenous injection; Value expressed as mean % injected dose, Range- 0.65-0.87; assay type: ADME, organism-based; details: in vivo, 0.5 h; in short: as §1
Rattus norvegicus [42] = test: Distribution of radioactivity in brain tissue of rats at 30 mins after an intravenous injection; Value expressed as mean % injected dose, Range- 0.25-0.37; assay type: ADME, organism-based; details: in vivo, 0.5 h; in short: as §1
Rattus norvegicus [43] = test: Distribution of radioactivity in thyroid tissue of rats at 5 mins after an intravenous injection; Value expressed as mean % injected dose, Range- 6.19-7.22; assay type: ADME, organism-based, Thyroid gland; details: in vivo; in short: as §1
Rattus norvegicus [44] = test: Distribution of radioactivity in liver tissue of rats at 5 mins after an intravenous injection; Value expressed as mean % injected dose, Range- 2.49-2.82; assay type: ADME, organism-based; details: in vivo; in short: as §1
Rattus norvegicus [45] = test: Ratio between the distribution of radioactivity of brain to that of blood tissue of rats at 2 hr after an intravenous administration; assay type: ADME, organism-based; in short: as §2
Rattus norvegicus [46] = test: Distribution of radioactivity in lung tissue of rats at 2 hr after an intravenous injection; Value expressed as mean % injected dose, Range- 0.47-0.58; assay type: ADME, organism-based; details: in vivo; in short: as §1
Rattus norvegicus [47] = test: Ratio between the distribution of radioactivity of brain to that of blood tissue of rats at 30 min after an intravenous administration; assay type: ADME, organism-based; details: 0.5 h; in short: as §2
Rattus norvegicus [48] = test: Distribution of radioactivity in thyroid tissue of rats at 2 hr after an intravenous injection; Value expressed as mean % injected dose, Range- 92-159; assay type: ADME, organism-based, Thyroid gland; details: in vivo; in short: as §1

CCC1(CCC/C=C/I)C(=O)NC(=O)NC1=O
Activity (Rattus norvegicus [1]): 0.5
Activity (Rattus norvegicus [2]): 7.64
Activity (Rattus norvegicus [3]): 1.21
Activity (Rattus norvegicus [4]): 0.02
Activity (Rattus norvegicus [5]): 0.33
Activity (Rattus norvegicus [6]): 0.71
Activity (Rattus norvegicus [7]): 0.82
Ratio (Rattus norvegicus [8]): 0.83
Activity (Rattus norvegicus [9]): 0.9
Activity (Rattus norvegicus [10]): 0.29
Activity (Rattus norvegicus [11]): 0.83
Activity (Rattus norvegicus [12]): 0.19
Activity (Rattus norvegicus [13]): 1.08
Activity (Rattus norvegicus [14]): 0.97
Activity (Rattus norvegicus [15]): 0.46
Activity (Rattus norvegicus [16]): 178
Activity (Rattus norvegicus [17]): 0.18
Ratio (Rattus norvegicus [18]): 0.07
Activity (Rattus norvegicus [19]): 0.92
Activity (Rattus norvegicus [20]): 0.1
Activity (Rattus norvegicus [21]): 0.56
Activity (Rattus norvegicus [22]): 0.02
Activity (Rattus norvegicus [23]): 434
Activity (Rattus norvegicus [24]): 0.007
Activity (Rattus norvegicus [25]): 0.03
Activity (Rattus norvegicus [26]): 26.16
Activity (Rattus norvegicus [27]): 1.23
Activity (Rattus norvegicus [28]): 0.21
Activity (Rattus norvegicus [29]): 3.19
Activity (Rattus norvegicus [30]): 1
Activity (Rattus norvegicus [31]): 1.31
Activity (Rattus norvegicus [32]): 0.03
Ratio (Rattus norvegicus [33]): 0.26
Activity (Rattus norvegicus [34]): 0.82
Activity (Rattus norvegicus [35]): 1.49
Ratio (Rattus norvegicus [36]): 0.2
Ratio (Rattus norvegicus [37]): 0.91
Activity (Rattus norvegicus [38]): 0.76
Activity (Rattus norvegicus [39]): 0.72
Activity (Rattus norvegicus [40]): 0.02
Activity (Rattus norvegicus [41]): 0.79
Activity (Rattus norvegicus [42]): 0.33
Activity (Rattus norvegicus [43]): 6.84
Activity (Rattus norvegicus [44]): 2.69
Ratio (Rattus norvegicus [45]): 0.14
Activity (Rattus norvegicus [46]): 0.52
Ratio (Rattus norvegicus [47]): 0.36
Activity (Rattus norvegicus [48]): 130
